Legend:
[1] = Prodrug activation in C57Bl/6 mouse brain assessed as sobetirome level at 1.5 umol/kg, ip after 1 hr by LC-MS/MS analysis; type: organism-based; details: in vivo
Summary of the method: (§1)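 Single i.p. dose of 1.5 μmol/kg in 50% DMSO/saline to male C57Bl/6 mice (8–10 wk), n = 3. Agents were given as amide-rearranged isomers where rearrangement occurs. Whole brain and blood were taken at 1 h. Sobetirome was measured by LC-MS/MS with d6-sobetirome internal standard, and the brain/serum ratio was calculated. Values are mean with SEM.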

[2] = Ratio of drug level in C57Bl/6 mouse brain to serum assessed as sobetirome level at 1.5 umol/kg, ip after 1 hr by LC-MS/MS analysis; type: ADME, organism-based; summary of the method: as §1
[3] = AUC (0 to t) in C57Bl/6 mouse heart assessed as sobetirome level at 1.5 umol/kg, ip by LC-MS/MS analysis; type: ADME, organism-based; details: in vivo
Summary of the method: (§2)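 Male C57Bl/6 mice (8–10 wk) given a single i.p. dose of 1.5 μmol/kg in 50% DMSO/saline. Three mice per time point were killed at 0.25, 0.5, 1, 2, 4 and 8 h. Brain, liver, heart and kidney were homogenized with d6-sobetirome internal standard and acetonitrile-extracted, as was serum. Sobetirome was quantified by negative-ESI LC-MS/MS on C18. AUC0→t was computed over 8 h.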

[4] = tested on: Mus musculus; assay: Oral bioavailability in C57Bl/6 mouse at 30.5 umol/kg administered via oral gavage by LC-MS/MS analysis; details: in vivo
[5] = tested on: Mus musculus; assay: Total oral bioavailability in C57Bl/6 mouse assessed as sobetirome level at 30.5 umol/kg administered via oral gavage by LC-MS/MS analysis; details: in vivo
[6] = AUC (0 to t) in C57Bl/6 mouse kidney assessed as sobetirome level at 1.5 umol/kg, ip by LC-MS/MS analysis; type: ADME, organism-based; details: in vivo; summary of the method: as §2
[7] = AUC (0 to t) in C57Bl/6 mouse brain assessed as sobetirome level at 1.5 umol/kg, ip by LC-MS/MS analysis; type: ADME, organism-based; details: in vivo; summary of the method: as §2
[8] = AUC (0 to t) in C57Bl/6 mouse liver assessed as sobetirome level at 1.5 umol/kg, ip by LC-MS/MS analysis; type: ADME, organism-based; details: in vivo; summary of the method: as §2
[9] = Elimination half life in C57Bl/6 mouse at 3.05 umol/kg, iv by LC-MS/MS analysis; type: ADME, organism-based; details: in vivo, read-out: beta t1/2 (converted)
Summary of the method: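 C57Bl/6 mice, n = 3 per cohort, dosed i.v. by tail vein at 3.05 μmol/kg or by oral gavage at 30.5 μmol/kg in 50% DMSO/saline. Serial serum samples were taken (i.v.: 5 min–8 h; p.o.: 10 min–8 h). Prodrug and sobetirome were quantified by LC-MS/MS. %F = (AUCp.o./AUCi.v.)·(dosei.v./dosep.o.)·100. t½ came from the log-concentration slope of the last five i.v. time points.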

[10] = tested on: Mus musculus; assay: Upregulation of Hr expression levels in ip dosed mouse brain for 7 days measured after 2 hrs post last dose by […] green dye-based qPCR analysis; type: functional
Summary of the method: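 Mice, n = 3 per dose, received six i.p. doses in 1:1 saline/DMSO. Brains were collected 2 h post-injection. RNA was extracted with Trizol and a column kit with DNase treatment, and cDNA was diluted two-fold. Hairless was measured by qPCR, normalized to GAPDH, by comparative CT. ED50 ± SEM came from a sigmoidal dose–response fit. Run in triplicate.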

[11] = Ratio of AUC (0 to t) in C57Bl/6 mouse brain to serum at 1.5 umol/kg, ip by LC-MS/MS analysis; type: ADME, organism-based; details: read-out: Ratio AUC; summary of the method: as §2
[12] = AUC (0 to t) in C57Bl/6 mouse serum assessed as sobetirome level at 1.5 umol/kg, ip by LC-MS/MS analysis; type: ADME, organism-based; details: in vivo; summary of the method: as §2
[13] = AUC (0 to t) in C57Bl/6 mouse brain at 1.5 umol/kg, ip by LC-MS/MS analysis; type: ADME, organism-based; details: in vivo; summary of the method: as §2
[14] = AUC (0 to t) in C57Bl/6 mouse serum at 1.5 umol/kg, ip by LC-MS/MS analysis; type: ADME, organism-based; details: in vivo; summary of the method: as §2
[15] = AUC (0 to t) in C57Bl/6 mouse liver at 1.5 umol/kg, ip by LC-MS/MS analysis; type: ADME, organism-based; details: in vivo; summary of the method: as §2
[16] = Ratio of drug level in C57Bl/6 mouse brain to serum at 1.5 umol/kg, ip after 1 hr by LC-MS/MS analysis; type: ADME, organism-based
Summary of the method: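 Male C57Bl/6 mice, 8–10 weeks old, given one i.p. dose of 1.5 μmol/kg in 50% DMSO/saline. Whole brain and blood taken 1 h later; serum obtained from blood clotted on ice ≥30 min and spun at 7,500 × g for 15 min. d6-sobetirome internal standard added, acetonitrile extraction, sobetirome quantified by negative-ESI LC-MS/MS. Mean of n = 3 mice, SEM.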

[17] = AUC (0 to t) in C57Bl/6 mouse kidney at 1.5 umol/kg, ip by LC-MS/MS analysis; type: ADME, organism-based; details: in vivo; summary of the method: as §2
[18] = Drug uptake in C57Bl/6 mouse brain at 1.5 umol/kg, ip after 1 hr by LC-MS/MS analysis; type: ADME, organism-based; details: read-out: Drug uptake; summary of the method: as §1
[19] = AUC (0 to t) in C57Bl/6 mouse heart at 1.5 umol/kg, ip by LC-MS/MS analysis; type: ADME, organism-based; details: in vivo; summary of the method: as §2

Structure (SMILES)	Activity [1] [ng/g]	Ratio [2]	also measured
Cc1cc(OCC(=O)OC(CN)C(C)C)cc(C)c1Cc1ccc(O)c(C(C)C)c1 (configuration not stated)	3.38	0.045	–
Cc1cc(OCC(=O)O)cc(C)c1Cc1ccc(O)c(C(C)C)c1 [SOBETIROME]	–	–	AUCt [13]: 9.9 ng·h/g; F [4]: 92%; AUCt [14]: 472.6 ng·h/g; AUCt [15]: 2235 ng·h/g; Kp at 1 h [16]: 0.037; AUCt [17]: 686.8 ng·h/g; half-life [9]: 7.12 h; concentration at 1 h [18]: 2.32 ng/g; Activity [10]: Dose-dependent effect; ED50 [10]: 1.8 µmol/kg; Kp [11]: 0.02; AUCt [19]: 180.3 ng·h/g
Cc1cc(OCC(=O)NC[C@H](C)O)cc(C)c1Cc1ccc(O)c(C(C)C)c1	–	–	Drug metabolism [1]: Metabolite_Detected
CNCCOC(=O)COc1cc(C)c(Cc2ccc(O)c(C(C)C)c2)c(C)c1	6.33	0.21	–
Cc1cc(OCC(=O)OC(C)(C)CN)cc(C)c1Cc1ccc(O)c(C(C)C)c1	0.4	1.22	–
Cc1cc(OCC(=O)OCCN)cc(C)c1Cc1ccc(O)c(C(C)C)c1	4.92	0.066	–
Cc1cc(OCC(=O)OC2(C(F)(F)F)CNC2)cc(C)c1Cc1ccc(O)c(C(C)C)c1	5.14	0.13	–
CCC(CN)OC(=O)COc1cc(C)c(Cc2ccc(O)c(C(C)C)c2)c(C)c1 (configuration not stated)	4.26	0.41	–
Cc1cc(OCC(=O)OC(CN)C(F)(F)F)cc(C)c1Cc1ccc(O)c(C(C)C)c1 (configuration not stated)	5.23	0.2	–

More lines, main results first:

Activity [1] [ng/g]	Ratio [2]	Structure (SMILES)	also measured
8.12	0.19	Cc1cc(OCC(=O)O[C@H](C)CN)cc(C)c1Cc1ccc(O)c(C(C)C)c1	–
8.26	0.47	Cc1cc(OCC(=O)O[C@@H](C)CN)cc(C)c1Cc1ccc(O)c(C(C)C)c1	AUCt [3]: 57.2 ng·h/g; F [4]: 36%; F [5]: 56%; AUCt [6]: 283.8 ng·h/g; AUCt [7]: 17.2 ng·h/g; AUCt [8]: 1017 ng·h/g; half-life [9]: 6.96 h; Activity [10]: Dose-dependent effect; ED50 [10]: 1 µmol/kg; Kp [11]: 0.13; AUCt [12]: 136.5 ng·h/g
5.12	0.23	CNCC(C)OC(=O)COc1cc(C)c(Cc2ccc(O)c(C(C)C)c2)c(C)c1 (configuration not stated)	–
0.48	0.23	Cc1cc(OCC(=O)OC(C)CNC(C)C)cc(C)c1Cc1ccc(O)c(C(C)C)c1 (configuration not stated)	–
1.79	0.024	CNCC(OC(=O)COc1cc(C)c(Cc2ccc(O)c(C(C)C)c2)c(C)c1)C(C)C (configuration not stated)	–
4.46	0.33	Cc1cc(OCC(=O)OC(C)CCN)cc(C)c1Cc1ccc(O)c(C(C)C)c1 (configuration not stated)	–
5.92	0.21	Cc1cc(OCC(=O)OC(C)CN)cc(C)c1Cc1ccc(O)c(C(C)C)c1 (configuration not stated)	–

— ChEMBL document CHEMBL4177554, “Ester-to-amide rearrangement of ethanolamine-derived prodrugs of sobetirome with increased blood-brain barrier penetration” (Bioorg Med Chem, 2017)
